Assay results published in ChEMBL document CHEMBL1145237, “Amide derivatives of 9,11-seco-estra-1,3,5(10)-trien-11-oic acid as modified orally active estrogen agonists with moderate antagonistic activity” (Bioorg Med Chem Lett, 2005).

Legend:
[1] = target: T1, Estrogen receptor (Rattus norvegicus) (UniProt P06211+Q62986); assay: Relative binding affinity for immature rat cytosolic estrogen receptor; assay type: protein assay
Summary of the method: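 Rat uterine cytosol receptor (20–21-day-old animals, pH 7.4 Tris-EDTA buffer) was incubated in triplicate for 18 h at 4 °C with fixed [3H]-estradiol and graded competitor concentrations, with DMF ≤5% final. Bound ligand was separated with dextran-coated charcoal and counted. Percent bound versus log concentration was plotted, and the 50%-inhibition concentration was compared with that of estradiol to give RBA.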

Rattus norvegicus = species: Rattus norvegicus; assay: Percent inhibition of ethynylestradiol-induced uterine weight gain in ovariectomized immature rats; set-up: concentration or dose not given beside the values; conditions: concentration not given here
[2] = target: T1, Estrogen receptor (Rattus norvegicus); assay: Estrogenic activity in rat uterine weight assay; assay type: functional
[3] = target: T1, Estrogen receptor (Rattus norvegicus)
[4] = target: T1, Estrogen receptor (Rattus norvegicus); assay: Estrogenic activity as percent gain in rat uterine weight at 10 mg/kg/day; assay type: functional, organism-based
Summary of the method: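 Immature female rats were dosed orally once daily on days 28–30 of age at 10 mg/kg, with a vehicle-only control group. At autopsy on day 31, 24 h after the last dose, vaginal opening and vaginal-smear cornification were scored, and the blotted uterus was weighed fresh. Uterine gain was expressed as percent of vehicle control, as mean ± SEM of at least six observations per group.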

| RBA [1] [%] | inhibition (Rattus norvegicus) [%] | Weight [2] [mg] | Weight [3] [mg] | Gain [4] [%] | SMILES |
| --- | --- | --- | --- | --- | --- |
| < 0.001 | 11.7 | 82.4 | 90 | 412 | CCCCCCCCCCCCNC(=O)C[C@@]1(C)C(C2CCc3cc(OC)ccc3C2)CC[C@@H]1OC(C)=O (stereo not given in full) |
| < 0.001 | 26.1 | 18.7 | 67.2 | 6.63 | CCCNC(=O)C[C@@]1(C)C(C2CCc3cc(OC)ccc3C2)CC[C@@H]1OC(C)=O (stereo not given in full) |
| < 0.001 | 14 | 74.4 | 87.7 | 362 | COc1ccc2c(c1)CCC(C1CC[C@H](OC(C)=O)[C@@]1(C)CC(=O)NCc1ccccc1)C2 (stereo not given in full) |
| < 0.001 | 20.2 | 70.7 | 77.5 | 282 | COc1ccc(NC(=O)C[C@@]2(C)C(C3CCc4cc(OC)ccc4C3)CC[C@@H]2OC(C)=O)cc1 (stereo not given in full) |

Continued, compound first:

| SMILES | RBA [1] [%] | inhibition (Rattus norvegicus) [%] | Weight [2] [mg] | Weight [3] [mg] | Gain [4] [%] |
| --- | --- | --- | --- | --- | --- |
| COc1cccc(NC(=O)C[C@@]2(C)C(C3CCc4cc(OC)ccc4C3)CC[C@@H]2OC(C)=O)c1 (stereo not given in full) | < 0.001 | 15.6 | 84.9 | 86 | 428 |
| COc1ccc2c(c1)CCC(C1CC[C@H](OC(C)=O)[C@@]1(C)CC(=O)Nc1ccccc1)C2 (stereo not given in full) | < 0.001 | 11.5 | 18 | 69 | 2.91 |
| CCCCCNC(=O)C[C@@]1(C)C(C2CCc3cc(OC)ccc3C2)CC[C@@H]1OC(C)=O (stereo not given in full) | < 0.001 | 17.2 | 23.7 | 75.3 | 35.2 |
| CCCCCCCCNC(=O)C[C@@]1(C)C(C2CCc3cc(OC)ccc3C2)CC[C@@H]1OC(C)=O (stereo not given in full) | < 0.001 | 5.98 | 87 | 95.9 | 441 |
| CCCCNC(=O)C[C@@]1(C)C(C2CCc3cc(OC)ccc3C2)CC[C@@H]1OC(C)=O (stereo not given in full) | < 0.001 | 22.1 | 40.7 | 70.9 | 133 |
| COc1ccc2c(c1)CCC(C1CC[C@H](OC(C)=O)[C@@]1(C)CC(=O)NCCc1ccccc1)C2 (stereo not given in full) | < 0.001 | 6.41 | 19 | 73 | 8.57 |
| COc1ccc2c(c1)CCC(C1CC[C@H](OC(C)=O)[C@@]1(C)CC(=O)NCCCc1ccccc1)C2 (stereo not given in full) | < 0.001 | 10 | 74.3 | 83.6 | 422 |
